This passage reports EC50, inhibition and CC50 results from ChEMBL document CHEMBL4411292, “Boronate, trifluoroborate, sulfone, sulfinate and sulfonate congeners of oseltamivir carboxylic acid: Synthesis and anti-influenza activity” (Eur J Med Chem, 2019).

Active and inactive are the calls of the source. The rule behind the calls is not given here.

Data set [1] relates to Influenza A virus. Put plainly: Antiviral activity against Influenza A virus (A/WSN/1933(H1N1)) infected in MDCK cells assessed as reduction in virus-induced cytopathic effect after 48 hrs by CellTiter 96 aqueous non-radioactive cell proliferation assay. It counts as functional, organism-based. The method in brief:
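MDCK cells (DMEM with 10% FBS, 37 °C, 5% CO2) were seeded at 1 × 10^5 cells/mL and infected with 100 TCID50 of A/WSN/33 premixed with inhibitor at varied concentrations. Incubation was 48 h at 37 °C, 5.0% CO2. Viability was read with CellTiter 96 AQueous reagent (15 min, A490). EC50 was fitted from % CPE vs concentration, as mean ± SD of three experiments.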
(Damage to the host cells serves as the signal in cytopathic effect assays.)

The target of data set [2] is Neuraminidase (Influenza A virus (A/Puerto Rico/8/1934(H1N1))) (UniProt P03468). Put plainly: Irreversible inhibition of influenza A virus (A/WSN/1933(H1N1)) neuraminidase using MUNANA as fluorogenic substrate preincubated up to 48 hrs followed by substrate addition and measured after 15 mins by fluorometric assay.
Neuraminidase (Influenza A virus (A/Puerto Rico/8/1934(H1N1))), sequence (P03468 whole entry): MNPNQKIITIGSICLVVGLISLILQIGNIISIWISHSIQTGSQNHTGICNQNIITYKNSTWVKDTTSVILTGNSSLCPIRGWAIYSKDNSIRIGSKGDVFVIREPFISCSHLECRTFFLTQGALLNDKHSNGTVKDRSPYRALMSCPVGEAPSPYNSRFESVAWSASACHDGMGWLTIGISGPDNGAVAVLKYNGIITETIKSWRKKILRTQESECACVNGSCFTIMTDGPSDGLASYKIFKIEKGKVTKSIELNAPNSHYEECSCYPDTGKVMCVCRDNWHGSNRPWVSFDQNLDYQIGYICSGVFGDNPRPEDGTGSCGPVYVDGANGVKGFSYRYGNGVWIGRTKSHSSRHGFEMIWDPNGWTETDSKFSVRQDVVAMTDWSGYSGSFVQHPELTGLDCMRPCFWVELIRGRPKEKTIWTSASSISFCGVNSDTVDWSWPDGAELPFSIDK
Data set [3] is described as follows: Cytotoxicity against MDCK cells assessed as reduction in cell viability after 48 hrs by CellTiter 96 aqueous non-radioactive cell proliferation assay. It is filed as cell-based, Canis lupus familiaris. The following applies: dog. A digest of the protocol:
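Uninfected MDCK cells at 1 × 10^5 cells/mL were exposed to inhibitor at varied concentrations for 48 h at 37 °C, 5.0% CO2. Viability was read with CellTiter 96 AQueous reagent (15 min, absorbance at 490 nm). CC50 was derived by curve fitting as for EC50.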

As to `CCC(CC)O[C@@H]1C=C(C(=O)O)C[C@H](NC(=N)N)[C@H]1NC(C)=O`, in data set [1], the EC50 (in general, the midpoint of the concentration-response curve) came to 14 nM.
Take `CCC(CC)O[C@@H]1C=C(B(O)O)C[C@H](NC(=N)N)[C@H]1NC(C)=O`: in data set [1], the EC50 came to 580 nM. Also, the inhibition result in data set [2] is “inactive”.
Taken in the same sequence, the figures for `CCC(CC)O[C@@H]1C=C([B-](F)(F)F)C[C@H](NC(=N)N)[C@H]1NC(C)=O` were 270 nM and “inactive”.
On to `CCC(CC)O[C@@H]1C=C(S(=O)(=O)O)C[C@H](NC(=N)N)[C@H]1NC(C)=O`, for which the EC50 in data set [1] was found to be 2.2 nM. For the same compound, the CC50 (usually the concentration at which the toxic effect on the cells reaches its halfway point) at 48 h in data set [3] is greater than 100 µM.
Turning to `CCCCOS(=O)(=O)C1=C[C@@H](OC(CC)CC)[C@H](NC(C)=O)[C@@H](N)C1`, the 50% effective concentration (EC50) in data set [1] turned out to be 190 nM.
Same read-out and setting: next, `CCC(CC)O[C@@H]1C=C(S(=O)(=O)OCCCc2ccccc2)C[C@H](N)[C@H]1NC(C)=O`: 280 nM.
On to `CCC(CC)O[C@@H]1C=C([S+]([O-])O)C[C@H](N)[C@H]1NC(C)=O` (stereo not given in full), for which the EC50 in data set [1] was 48 nM. Besides, in data set [3], the CC50 at 48 h was greater than 100 µM.
Turning to `CCC(CC)O[C@@H]1C=C(C(=O)O)C[C@H](N)[C@H]1NC(C)=O` [OSELTAMIVIR CARBOXYLATE], in data set [1], the EC50 was found to be 28 nM.
On to `CCC(CC)O[C@@H]1C=C([S+]([O-])O)C[C@H](NC(=N)N)[C@H]1NC(C)=O` (stereo not given in full), for which, in data set [1], the EC50 is 7.8 nM. In data set [3], the CC50 at 48 h was greater than 100 µM.
For `CCCCOS(=O)(=O)C1=C[C@@H](OC(CC)CC)[C@H](NC(C)=O)[C@@H](NC(=N)N)C1`, in that order: 31 nM and greater than 100 µM.
`CCC(CC)O[C@@H]1C=C(S(=O)(=O)CCc2ccncc2)C[C@H](NC(=N)N)[C@H]1NC(C)=O`: the EC50 in data set [1] stood at 100 nM. Also, the CC50 at 48 h in data set [3] is greater than 100 µM.
For `CCC(CC)O[C@@H]1C=C(S(=O)(=O)O)C[C@H](N)[C@H]1NC(C)=O`, in that order: 14 nM and greater than 100 µM.
On to `CCC(CC)O[C@@H]1C=C(B(O)O)C[C@H](N)[C@H]1NC(C)=O`, for which, in data set [1], the EC50 is 1700 nM. Moreover, the inhibition result in data set [2] was “inactive”.
For `CCC(CC)O[C@@H]1C=C([B-](F)(F)F)C[C@H](N)[C@H]1NC(C)=O`, in that order: 860 nM and “inactive”.
As for `CCC(CC)O[C@@H]1C=C(S(=O)(=O)OCCCc2ccccc2)C[C@H](NC(=N)N)[C@H]1NC(C)=O`, the EC50 in data set [1] stood at 24 nM. Also, the CC50 at 48 h in data set [3] is greater than 100 µM.
Turning to `CCC(CC)O[C@@H]1C=C(S(=O)(=O)CCc2ccncc2)C[C@H](N)[C@H]1NC(C)=O`, the EC50 in data set [1] came out at 1500 nM.
For `CCC(CC)O[C@@H]1C=C(S(C)(=O)=O)C[C@H](N)[C@H]1NC(C)=O`, in data set [1], the half-maximal effective concentration (EC50) was found to be 1200 nM.
On to `CCC(CC)O[C@@H]1C=C(S(C)(=O)=O)C[C@H](NC(=N)N)[C@H]1NC(C)=O`, for which, in data set [1], the EC50 is 46 nM. Moreover, the CC50 at 48 h in data set [3] is greater than 100 µM.
